# Screening results from PubChem.
# This is a sample that favours compounds with a hit; in the whole collection about 5.7% have one here.
# Calb FLC: C. albicans growth modulation with fluconazole; growth inhibition, % (no concentration beside the values); C. albicans CaCi-2 (fluconazole-resistant clinical isolate) + fluconazole, Alamar Blue growth, 48 h; 300,000 compounds, 0.57% hits;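 active means growth inhibition above about 58% in most replicates, limit read from the data, passing the limit was not always enough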;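 further: all wells also contain fluconazole at 8 µg/ml as a sub-toxic cotreatment; 0% = median of DMSO wells and 100% = median of geldanamycin control wells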
# T cruzi repl: blocks replication of Trypanosoma cruzi | 300,000 compounds, 1.4% hits | T. cruzi beta-gal in NIH3T3, luminescence, 90 h | inhibition, % (concentration not given with the values) | AID 1885;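 active means mean inhibition across valid replicates above about 55%, limit read from the data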;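 further: signal also drops with host cell toxicity which is not excluded here; 0% = plate median of DMSO wells and 100% = zero luminescence signal; higher percent means less beta-gal luminescence so fewer parasites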
#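 compound dosing = single 50 nL compound addition per well in DMSO | material = NIH/3T3 host cells with β-galactosidase reporter T. cruzi | input = 5,000 host fibroblasts per well | timing = ≥90 h infection period, 3 h prior cell attachment | read-out basis = percent inhibition of parasite-derived β-gal signal | detection = GalScreen β-gal luminescence, detergent lysis, 60 min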
# CSC inhib: cancer stem cell inhibition; cancer stem cell-like cells viability, luminescence; inhibition, % at 7.5 µM; 300,000 compounds, 1.1% hits; AID 2717; in the data active means inhibition above about 75%; tested in HMLE shEcad cells
# SKKanGAS inh: inhibitors of SKKanGAS S. pyogenes growth in kanamycin (SK-promoter or general growth effect); BacTiter-Glo, 6 h; inhibition, % at 7.5 µM; 300,000 compounds, 1.3% hits;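 active means mean replicate score, as percent of positive control median, at least 50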;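 further: strain carries kanamycin resistance gene driven by streptokinase promoter and grows in 40 µg/ml kanamycin; loss of luminescence reflects streptokinase promoter inhibition or plain growth inhibition; 0% = median of DMSO wells and 100% = positive control at its reference dose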
# Mdm2-MdmX inh: inhibitors of human Mdm2/MdmX interaction; O15151+Q00987; SaOS-2 split-luciferase Mdm2/MdmX complementation, luminescence; inhibition, % at 8 µM; 330,000 compounds, 3% hits;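 active means inhibition of at least 50% at 8 µM in the primary screen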
# Target sequence (O15151 whole entry, looked up): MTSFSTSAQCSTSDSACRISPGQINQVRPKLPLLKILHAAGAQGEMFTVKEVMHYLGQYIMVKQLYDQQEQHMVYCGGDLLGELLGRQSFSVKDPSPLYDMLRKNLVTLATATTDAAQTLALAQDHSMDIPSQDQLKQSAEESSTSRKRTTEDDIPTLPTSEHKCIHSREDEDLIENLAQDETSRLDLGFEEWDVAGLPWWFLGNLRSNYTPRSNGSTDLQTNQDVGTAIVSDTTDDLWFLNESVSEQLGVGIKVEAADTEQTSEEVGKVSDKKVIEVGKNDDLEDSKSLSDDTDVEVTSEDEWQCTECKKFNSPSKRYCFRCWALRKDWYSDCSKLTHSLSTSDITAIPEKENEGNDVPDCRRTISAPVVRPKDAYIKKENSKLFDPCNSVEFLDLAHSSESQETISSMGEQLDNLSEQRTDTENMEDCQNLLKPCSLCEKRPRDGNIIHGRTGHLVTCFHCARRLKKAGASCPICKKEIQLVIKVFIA
# Target sequence (Q00987 whole entry, looked up): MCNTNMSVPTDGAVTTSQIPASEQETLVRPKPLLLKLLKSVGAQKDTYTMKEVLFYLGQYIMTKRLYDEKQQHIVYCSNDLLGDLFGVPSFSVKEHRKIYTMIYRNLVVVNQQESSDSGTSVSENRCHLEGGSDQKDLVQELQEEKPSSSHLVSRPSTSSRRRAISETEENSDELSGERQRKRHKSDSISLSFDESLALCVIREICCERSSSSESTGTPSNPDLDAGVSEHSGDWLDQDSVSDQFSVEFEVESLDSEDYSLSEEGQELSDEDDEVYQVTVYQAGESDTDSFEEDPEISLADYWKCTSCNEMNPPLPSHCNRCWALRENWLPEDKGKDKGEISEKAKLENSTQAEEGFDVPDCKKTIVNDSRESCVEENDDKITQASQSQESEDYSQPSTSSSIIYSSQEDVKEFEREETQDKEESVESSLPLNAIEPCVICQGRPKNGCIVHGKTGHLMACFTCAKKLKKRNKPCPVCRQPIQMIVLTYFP
# Beta apoptosis: beta cell apoptosis inhibition; protection from apoptosis, % (no concentration beside the values); INS-1E cytokine-induced death, ATP luminescence, 48 h; percent of positive-control rescue, neutral wells zero; 300,000 compounds, 0.8% hits; AID 435005;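 active means Every replicate reaches about 75%, or at least half do and their mean reaches it too, limit read from the data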;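 further: 0% = cytokine-treated negative control wells and 100% = positive control rescue; higher means more ATP so stronger rescue from cytokine killing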
# Numbers without * were called inactive; ? = inconclusive; / = no result shown.
SMILES,Calb FLC,T cruzi repl,CSC inhib,SKKanGAS inh,Mdm2-MdmX inh,Beta apoptosis
CCOC(=O)/C=C/C(=O)OCC(=O)Nc1ccc(C)cc1,-7.5,-14.8,/,1.2,9.0,-8.8
O=C(Nc1nc(-c2ccc(F)cc2)cs1)C1CCN(C(=O)c2ccc(F)cc2)CC1,-1.0,55.0*,18.9,21.3,26.8,-5.2
c1ccc(Nc2ccc3c4c(cccc24)CC3)cc1,12.0,64.5*,11.8,23.2,33.7,2.0
COc1cc(/C=C(\C#N)c2nc3ccccc3[nH]2)ccc1Oc1ccc([N+](=O)[O-])cn1,7.2,61.6*,17.6,18.0,16.7,20.8
CC(C)OC(=O)C(C#N)c1nc2ccccc2nc1N1CCCC1 (stereo not given),2.6,9.1,-4.5,3.7,14.1,-0.8
Cc1ccc(OCC(=O)N2CCN(c3nnc(-c4ccc(C)cc4)c4ccccc34)CC2)cc1,8.1,61.1*,/,39.0,32.2,27.9
N#C/C(=C\c1ccc(N2CCOCC2)o1)C(=O)Nc1ccc(O)cc1,38.6,-22.3,4.0,-22.4,-7.2,5.2
COc1ccc(-c2sc3ccc(N4CCOCC4)cc3c2C#CCCO)cc1,/,/,122.6*,/,46.6,-1.8
CCn1cc([N+](=O)[O-])c(C(=O)N2N=C(c3ccc(OC)cc3OC)CC2c2ccccc2O)n1 (stereo not given),26.5,3.2,0.4,-2.8,14.6,/
OC(c1ccc(F)cc1)C(CN1CCOCC1)c1ccccc1 (stereo not given),1.7,-11.6,-11.6,7.8,-3.6,1.6
COc1cc(/C=C2\CC/C(=C\c3cc(OC)c(OC)c(OC)c3)C2=O)cc(OC)c1OC,12.4,35.1,4.2,20.7,32.2,8.4
Cc1csc2ncnc(NC3CCN(Cc4ccccc4)CC3)c12,73.4,9.2,-4.3,-2.4,11.1,107.4*
CC1=CC2=C(OC1N(C)C)c1cccc3cccc(c13)C2=O (stereo not given),95.7*,9.5,27.4,-2.9,4.5,-20.1
COc1ccc(C(=O)Nc2nnc(C3=COCCO3)o2)cc1OC,/,0.4,-2.4,0.9,22.5,-3.1
Cc1noc(C)c1C(=O)N(CC(=O)Nc1ccc(Cl)c(C(F)(F)F)c1)Cc1ccco1,/,/,7.8,/,25.0,-5.8
CCOC(=O)c1sc(NC(=O)Nc2ccccc2Cl)cc1C,43.6,64.6*,93.7*,-11.3,-51.2,42.0
O=[N+]([O-])c1ccc(C=Nc2cccc3ccccc23)s1,14.2,60.5*,7.3,11.6,18.5,7.5
COc1ccc(CN(C(=O)CSc2nnc(-c3ccc(F)cc3)o2)c2ccc(F)cc2)cc1,15.0,13.2,10.8,8.0,9.0,-3.1
Cc1ccc(OCC(=O)OCc2nc3scc(-c4ccccc4)c3c(=O)[nH]2)cc1C,13.4,-6.2,2.4,-12.9,16.8,-4.4
COc1cc([N+](=O)[O-])cc(/C=N/NC(=O)c2cc(C)nc3ccccc23)c1O,-2.3,-17.9,4.7,106.4*,40.1,-3.0
O=C(CNC(=O)c1ccccc1)N/N=C/c1ccc([N+](=O)[O-])s1,32.3,76.0*,-0.5,-0.1,12.4,-5.7
COc1cc(C(=O)Nc2cccc(C)n2)ccc1OCC(=O)N1CCOCC1,/,/,/,/,-26.5,-1.8
Cc1ccc(-n2ncc3c2CCCC3NC(=O)c2ocnc2C)cc1C (stereo not given),0.8,-91.4,3.8,2.0,36.0,79.9*
O=C(CSc1nnc(-c2ccc(Br)cc2)o1)Nc1cccc2ccccc12,85.4*,/,/,0.0,-13.0,3.6
Cc1ccc(S(=O)(=O)N2CCCCC2)cc1NC(=O)CSc1nc(N)cc(=O)[nH]1,/,/,-23.4,/,20.1,-2.7
SMILES,Calb FLC,T cruzi repl,CSC inhib,SKKanGAS inh,Mdm2-MdmX inh,Beta apoptosis
Cc1ccc(S(=O)(=O)CCC(=O)OCC(=O)N(Cc2ccccc2)C(C)C)cc1,7.2,-9.9,-4.2,-2.6,15.0,-8.4
Fc1ccc(-c2cc(C(F)(F)F)nc(N3CCCCC3)n2)cc1,-0.1,4.7,20.8,65.5*,5.0,0.8
CCN(CC)c1ccc(/C=N/NC(=O)Cc2cccs2)c(O)c1,0.3,38.9,29.3,9.7,/,91.5*
COc1cnc(-c2ccccn2)nc1Oc1ccccc1,18.9,-1.0,-1.2,57.1*,-11.3,/
CC(C)(C)n1nnnc1C(c1cccs1)N(Cc1cccnc1)Cc1ccccc1Cl (stereo not given),19.2,70.6*,41.0,15.0,19.3,/
CCc1nnc(NC(=O)Cn2ccc(C(F)(F)F)n2)s1,94.6*,-6.4,-0.9,8.3,27.6,-0.2
CCCN1C(C)C(C(=O)OCC)=CN(Cc2ccc(Br)cc2)S1(=O)=O (stereo not given),/,/,/,/,7.5,/
CCN(CC)CCN(C(=O)c1ccc2c(c1)OCCO2)c1nc2ccc(C)cc2s1,2.8,68.6*,13.5,-0.1,-0.5,-9.0
COC(=O)c1cc(C(=O)OCC(=O)N2CCCCC2)cc([N+](=O)[O-])c1,/,/,-18.9,/,1.5,1.1
O=S(=O)(c1ccc(-c2n[nH]c(=S)o2)cc1)N1CCCC1,6.6,-4.8,-2.9,3.5,6.0,-6.7
CN(CCOc1ccccc1)CC(=O)Nc1ccc(Cl)c(S(=O)(=O)N(C)C)c1,22.4,66.6*,-5.9,-4.4,16.8,-4.4
CCc1cc(=O)oc2cc(C)cc(OC(C)C(=O)NCCCn3ccnc3)c12 (stereo not given),-0.8,3.1,-17.9,-1.0,9.3,-11.8
COc1ccc([C@H]2/C=C\CN(S(=O)(=O)c3ccc(C)cc3)[C@@H](C)C(=O)N2Cc2ccc(F)cc2)cc1,-3.6,28.8,-12.2,9.2,-12.5,4.6
CCOC(=O)c1c(NC(=O)C[n+]2ccc(Cc3ccccc3)cc2)sc(C)c1C,-45.0,58.9*,-8.1,-4.4,26.8,77.6*
COc1ccc(C(=O)NC(=O)CSc2nc3nc(C)cc(C)n3n2)cc1,/,/,-9.8,/,1.0,-3.6
C(=N\Nc1nc2ccccc2[nH]1)/c1ccc2c(c1)OCCO2,-5.1,33.7,25.6,19.8,-74.8,/
CCOC(=O)c1c(C)nc2sc(C(N)=O)c(N)c2c1-c1ccccc1,2.3,0.7,7.2,0.8,12.9,-8.7
Cc1ccc(N(C(=O)CCl)C(C(=O)NC2CCCCC2)c2cccnc2)cc1C (stereo not given),?,24.9,88.3*,-2.9,/,1.1
CSc1ccc(CN(C)CCc2ccccn2)cc1,-13.5,59.3*,1.2,-1.5,6.7,/
Cc1ccc(NC(=O)C2CC(O)CN2C(=O)OCc2ccccc2)c(C)c1 (stereo not given),-3.6,0.1,/,1.0,13.4,2.9
N=c1c2c(-c3ccccc3)c(-c3ccccc3)oc2ncn1CCN1CCOCC1,39.4,43.9,16.2,15.6,26.7,/
Cc1ccc(CNC(=O)CCC(=O)Nc2nnc(C(C)C)s2)cc1,1.2,-9.2,-6.4,12.4,5.7,-4.9
COc1ccc(CNC(=O)Cn2cccc2C(=O)c2ccccc2)cc1,-10.2,0.8,-5.1,-9.3,-7.4,-3.4
